Columns and labels:
[1] = biological target: T1, Tyrosine-protein phosphatase non-receptor type 1 (Homo sapiens) (UniProt P18031); test: Inhibition of GST-tagged human recombinant PTB1B using pNPP as substrate at 5 ug/ml after 3 mins
T1 sequence (whole entry): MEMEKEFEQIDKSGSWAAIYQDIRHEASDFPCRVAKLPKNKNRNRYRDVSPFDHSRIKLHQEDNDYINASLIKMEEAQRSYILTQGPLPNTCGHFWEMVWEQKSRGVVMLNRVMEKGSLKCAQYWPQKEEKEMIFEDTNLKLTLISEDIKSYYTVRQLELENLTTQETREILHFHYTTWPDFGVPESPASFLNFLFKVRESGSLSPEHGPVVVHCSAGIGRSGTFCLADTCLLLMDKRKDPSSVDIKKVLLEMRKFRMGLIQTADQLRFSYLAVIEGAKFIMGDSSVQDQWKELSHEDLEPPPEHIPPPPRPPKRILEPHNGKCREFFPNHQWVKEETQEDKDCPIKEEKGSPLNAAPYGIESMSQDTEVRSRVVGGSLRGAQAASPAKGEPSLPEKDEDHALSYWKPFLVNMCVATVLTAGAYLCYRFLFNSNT

[2] = biological target: T1, Tyrosine-protein phosphatase non-receptor type 1 (Homo sapiens); test: Inhibition of GST-tagged human recombinant PTB1B using pNPP as substrate at 20 ug/ml after 3 mins
[3] = biological target: T2, Tyrosine-protein phosphatase non-receptor type 1 (Homo sapiens, UniProt P18031); test: Inhibition of GST-tagged human recombinant PTB1B using pNPP as substrate after 3 mins
T2 sequence (P18031 whole entry): T1 sequence (whole entry)

Mus musculus [4] = test: Antihyperglycemic activity in C57BL/Ks db/db mouse assessed as reduction of glycosylated hemoglobin level using HbA1c reagent at 50 mg/kg, po after 2 to 6 weeks relative to control; format: functional; parameters: scale not given: the % may be the effect or the level left
How it was run: (§1)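 HbA1c measured in C57BL/Ks db/db mice (n = 8 per group, 10 weeks old at start). Mice received oral doses suspended in 0.5% sodium carboxymethyl cellulose for six weeks, alongside a vehicle-treated model group. Results given as mean ± SD, compared against the model group.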

Mus musculus [5] = test: Toxicity in C57BL/Ks db/db mouse at 25 to 50 mg/kg, po after 2 to 6 weeks; format: organism-based; parameters: route oral; conditions: in vivo
Mus musculus [6] = test: Antidyslipidemic activity in C57BL/Ks db/db mouse assessed as reduction of total cholesterol level at 25 mg/kg, po after 6 weeks (reference value: 9.2 +/- 1.2 mmol/L); format: functional
Homo sapiens [7] = species: Homo sapiens; test: Selectivity ratio of IC50 for SHP2 to IC50 for GST-tagged human recombinant PTB1B
Mus musculus [8] = test: Antihyperglycemic activity in C57BL/Ks db/db mouse assessed as reduction of plasma glucose level at 25 mg/kg, po after 2 to 6 weeks by glucometer relative to control; format: functional; parameters: scale not given: the % may be the effect or the level left
How it was run: (§2)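 db/db mice (C57BL/Ks, 10 weeks old, n = 8 per group) given compound orally in 0.5% sodium carboxymethyl cellulose for six weeks, with a vehicle model group. Postprandial blood glucose read weekly by glucometer. Baseline, 2-week and 6-week values given as mean ± SD. Percent decrease reported at 6 weeks, with statistics against the model group.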

[9] = biological target: T3, Tyrosine-protein phosphatase non-receptor type 11 (Homo sapiens, UniProt Q06124); test: Inhibition of SHP2 using OMFP as substrate after 3 mins
T3 sequence (Q06124 whole entry): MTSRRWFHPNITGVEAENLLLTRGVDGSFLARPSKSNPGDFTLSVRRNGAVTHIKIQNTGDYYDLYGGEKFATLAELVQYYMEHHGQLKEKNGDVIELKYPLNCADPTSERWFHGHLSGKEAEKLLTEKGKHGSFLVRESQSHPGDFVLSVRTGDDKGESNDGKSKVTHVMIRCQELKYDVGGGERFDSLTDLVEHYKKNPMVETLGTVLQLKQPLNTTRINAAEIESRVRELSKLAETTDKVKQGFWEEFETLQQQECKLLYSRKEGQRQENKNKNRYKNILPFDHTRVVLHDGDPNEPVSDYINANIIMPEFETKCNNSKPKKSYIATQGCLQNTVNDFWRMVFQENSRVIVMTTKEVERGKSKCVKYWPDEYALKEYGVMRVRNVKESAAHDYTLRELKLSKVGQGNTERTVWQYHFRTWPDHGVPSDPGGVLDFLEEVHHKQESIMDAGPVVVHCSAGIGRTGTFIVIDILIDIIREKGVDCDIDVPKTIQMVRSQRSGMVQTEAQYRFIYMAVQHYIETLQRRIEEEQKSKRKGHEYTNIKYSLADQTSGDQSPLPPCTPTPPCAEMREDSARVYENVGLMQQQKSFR
How it was run: (§3)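 Selectivity assays run in the same system as PTP1B. Enzyme and inhibitor preincubated 3 min at 4 °C, then the reaction started by adding substrate. OMFP used as substrate for SHP1, SHP2 and LAR. IC50 derived by Hill-equation fit of percent inhibition against inhibitor concentration.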

Mus musculus [10] = test: Antidyslipidemic activity in C57BL/Ks db/db mouse assessed as reduction of triacylglycerol level at 25 mg/kg, po after 2 weeks (reference value: 1.24 +/- 0.12 mmol/L); format: functional
[11] = biological target: T4, Tyrosine-protein phosphatase non-receptor type 2 (Homo sapiens, UniProt P17706); test: Inhibition of TCPTP after 3 mins; how it was run: as §3
T4 sequence (P17706 whole entry): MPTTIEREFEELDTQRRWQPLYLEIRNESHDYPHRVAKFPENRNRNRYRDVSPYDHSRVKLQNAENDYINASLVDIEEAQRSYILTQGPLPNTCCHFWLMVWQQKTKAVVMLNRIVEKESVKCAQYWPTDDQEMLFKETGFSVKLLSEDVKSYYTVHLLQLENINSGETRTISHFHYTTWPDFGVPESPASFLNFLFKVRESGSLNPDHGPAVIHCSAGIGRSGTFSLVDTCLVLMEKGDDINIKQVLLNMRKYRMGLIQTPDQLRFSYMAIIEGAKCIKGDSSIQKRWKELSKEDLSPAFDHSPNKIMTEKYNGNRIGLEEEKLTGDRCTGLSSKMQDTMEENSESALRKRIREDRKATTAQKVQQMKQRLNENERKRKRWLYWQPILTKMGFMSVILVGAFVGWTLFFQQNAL

Mus musculus [12] = test: Antidyslipidemic activity in C57BL/Ks db/db mouse assessed as reduction of triacylglycerol level at 25 mg/kg, po after 6 weeks (reference value: 1.56 +/- 0.17 mmol/L); format: functional
Homo sapiens [13] = species: Homo sapiens; test: Selectivity ratio of IC50 for LAR to IC50 for GST-tagged human recombinant PTB1B
[14] = biological target: Tyrosine-protein phosphatase non-receptor type 6 (Homo sapiens, UniProt P29350); test: Inhibition of SHP1 using OMFP as substrate after 3 mins; how it was run: as §3
Tyrosine-protein phosphatase non-receptor type 6, sequence (P29350 whole entry): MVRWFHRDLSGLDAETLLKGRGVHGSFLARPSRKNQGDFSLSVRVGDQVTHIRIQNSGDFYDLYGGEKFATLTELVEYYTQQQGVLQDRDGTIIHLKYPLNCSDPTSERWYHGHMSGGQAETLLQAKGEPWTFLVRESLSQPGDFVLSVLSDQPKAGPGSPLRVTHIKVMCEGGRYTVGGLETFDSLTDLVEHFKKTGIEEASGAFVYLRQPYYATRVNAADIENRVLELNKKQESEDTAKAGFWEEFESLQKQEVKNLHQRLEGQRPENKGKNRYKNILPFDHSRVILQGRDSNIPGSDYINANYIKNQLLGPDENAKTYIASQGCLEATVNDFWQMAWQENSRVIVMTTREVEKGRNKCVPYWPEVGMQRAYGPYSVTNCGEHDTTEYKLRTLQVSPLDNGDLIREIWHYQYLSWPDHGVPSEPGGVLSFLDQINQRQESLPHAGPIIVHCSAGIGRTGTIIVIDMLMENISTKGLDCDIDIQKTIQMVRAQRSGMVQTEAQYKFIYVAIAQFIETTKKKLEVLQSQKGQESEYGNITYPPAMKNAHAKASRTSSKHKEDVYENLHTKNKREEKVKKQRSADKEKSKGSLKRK

Mus musculus [15] = test: Antidyslipidemic activity in C57BL/Ks db/db mouse assessed as reduction of triacylglycerol level at 50 mg/kg, po after 2 weeks (reference value: 1.24 +/- 0.12 mmol/L); format: functional
Homo sapiens [16] = species: Homo sapiens; test: Selectivity ratio of IC50 for SHP1 to IC50 for GST-tagged human recombinant PTB1B
Mus musculus [17] = test: Antihyperglycemic activity in C57BL/Ks db/db mouse assessed as reduction of plasma glucose level at 50 mg/kg, po after 2 to 6 weeks by glucometer relative to control; format: functional; parameters: scale not given: the % may be the effect or the level left; how it was run: as §2
Mus musculus [18] = test: Antidyslipidemic activity in C57BL/Ks db/db mouse assessed as reduction of total cholesterol level at 50 mg/kg, po after 2 weeks (reference value: 9.8 +/- 0.7 mmol/L); format: functional
Homo sapiens [19] = species: Homo sapiens; test: Selectivity ratio of IC50 for TCPTP to IC50 for GST-tagged human recombinant PTB1B
Mus musculus [20] = test: Antidyslipidemic activity in C57BL/Ks db/db mouse assessed as reduction of total cholesterol level at 25 mg/kg, po after 2 weeks (reference value: 9.8 +/- 0.7 mmol/L); format: functional
Mus musculus [21] = test: Antidyslipidemic activity in C57BL/Ks db/db mouse assessed as reduction of triacylglycerol level at 50 mg/kg, po after 6 weeks (reference value: 1.56 +/- 0.17 mmol/L); format: functional
Mus musculus [22] = test: Antidyslipidemic activity in C57BL/Ks db/db mouse assessed as reduction of total cholesterol level at 50 mg/kg, po after 6 weeks (reference value: 9.2 +/- 1.2 mmol/L); format: functional
Mus musculus [23] = test: Antihyperglycemic activity in C57BL/Ks db/db mouse assessed as reduction of glycosylated hemoglobin level using HbA1c reagent at 25 mg/kg, po after 2 to 6 weeks relative to control; format: functional; parameters: scale not given: the % may be the effect or the level left; how it was run: as §1
[24] = biological target: Receptor-type tyrosine-protein phosphatase F (Homo sapiens, UniProt P10586); test: Inhibition of LAR using OMFP as substrate after 3 mins; how it was run: as §3
Receptor-type tyrosine-protein phosphatase F, sequence (P10586 whole entry): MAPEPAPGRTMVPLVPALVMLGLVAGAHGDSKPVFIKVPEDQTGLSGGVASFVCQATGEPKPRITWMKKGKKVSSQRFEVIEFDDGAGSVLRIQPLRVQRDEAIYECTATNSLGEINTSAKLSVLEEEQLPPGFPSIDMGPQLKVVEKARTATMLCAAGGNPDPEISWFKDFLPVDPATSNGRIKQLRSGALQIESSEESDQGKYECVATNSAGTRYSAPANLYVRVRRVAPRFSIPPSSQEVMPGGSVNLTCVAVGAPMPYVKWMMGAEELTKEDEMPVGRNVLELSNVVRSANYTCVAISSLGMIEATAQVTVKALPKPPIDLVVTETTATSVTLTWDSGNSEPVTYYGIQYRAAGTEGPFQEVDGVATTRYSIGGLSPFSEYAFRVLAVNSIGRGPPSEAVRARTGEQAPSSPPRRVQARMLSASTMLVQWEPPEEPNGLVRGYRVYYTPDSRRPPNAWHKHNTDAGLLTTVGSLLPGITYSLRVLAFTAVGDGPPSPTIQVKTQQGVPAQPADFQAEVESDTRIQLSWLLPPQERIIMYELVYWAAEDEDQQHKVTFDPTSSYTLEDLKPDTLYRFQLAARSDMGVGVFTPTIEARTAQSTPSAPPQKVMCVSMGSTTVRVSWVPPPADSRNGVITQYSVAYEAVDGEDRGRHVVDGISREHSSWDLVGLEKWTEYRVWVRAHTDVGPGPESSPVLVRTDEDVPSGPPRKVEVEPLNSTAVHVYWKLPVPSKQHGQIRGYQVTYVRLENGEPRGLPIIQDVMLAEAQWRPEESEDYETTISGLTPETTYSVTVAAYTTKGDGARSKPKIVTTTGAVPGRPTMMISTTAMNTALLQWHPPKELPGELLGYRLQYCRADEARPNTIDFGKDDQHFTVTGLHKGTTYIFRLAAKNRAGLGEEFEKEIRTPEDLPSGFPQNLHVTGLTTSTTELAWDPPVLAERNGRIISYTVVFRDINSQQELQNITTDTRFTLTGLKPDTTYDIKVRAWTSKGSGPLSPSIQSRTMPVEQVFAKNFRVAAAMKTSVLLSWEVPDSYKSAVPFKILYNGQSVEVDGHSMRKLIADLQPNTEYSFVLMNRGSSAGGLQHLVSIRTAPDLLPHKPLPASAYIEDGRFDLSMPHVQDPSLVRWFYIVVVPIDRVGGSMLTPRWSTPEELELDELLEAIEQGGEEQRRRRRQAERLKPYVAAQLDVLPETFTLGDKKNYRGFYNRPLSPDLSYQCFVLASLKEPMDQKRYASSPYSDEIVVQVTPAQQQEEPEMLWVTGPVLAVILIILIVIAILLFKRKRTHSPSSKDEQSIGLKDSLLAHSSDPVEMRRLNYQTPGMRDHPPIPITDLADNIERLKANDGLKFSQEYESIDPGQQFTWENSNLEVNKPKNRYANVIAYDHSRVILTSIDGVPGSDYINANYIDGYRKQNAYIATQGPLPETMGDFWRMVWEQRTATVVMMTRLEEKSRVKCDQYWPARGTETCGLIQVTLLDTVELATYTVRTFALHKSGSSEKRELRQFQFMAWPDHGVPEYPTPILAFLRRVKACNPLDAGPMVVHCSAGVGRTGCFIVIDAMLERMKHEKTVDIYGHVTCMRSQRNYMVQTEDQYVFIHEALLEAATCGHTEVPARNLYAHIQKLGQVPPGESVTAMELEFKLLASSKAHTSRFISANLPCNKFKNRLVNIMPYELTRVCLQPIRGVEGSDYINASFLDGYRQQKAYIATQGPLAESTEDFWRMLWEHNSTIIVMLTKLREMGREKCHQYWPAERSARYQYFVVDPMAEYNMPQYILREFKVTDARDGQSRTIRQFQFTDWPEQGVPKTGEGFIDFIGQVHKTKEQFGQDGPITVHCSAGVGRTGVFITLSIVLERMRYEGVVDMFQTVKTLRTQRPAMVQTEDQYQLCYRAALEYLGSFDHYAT

## COc1cc(Cc2cc(OC)c(OC)c(Br)c2Br)c(Br)c(Br)c1OC
[1]
  inhibition: 28.9%
[2]
  inhibition: 60.4%

## Oc1cc(Br)c(Cc2cc(O)c(O)cc2Br)cc1O
[2]
  inhibition: 20.9%

## COc1cc(Br)c(C(=O)c2cc(OC)c(OC)cc2Br)cc1OC
[2]
  inhibition: 33.6%

## O=C(c1cc(O)c(O)c(Br)c1Br)c1c(Br)c(O)c(O)c(Br)c1Br
[1]
  inhibition: 72.1%
[2]
  inhibition: 95.1%
[3]
  IC50: 2450 nM

## COc1cc(Br)c(Cc2cc(OC)c(OC)cc2Br)cc1OC
[2]
  inhibition: 33.6%

## O=C(c1ccc(O)c(O)c1)c1cc(O)c(O)cc1Br
[2]
  inhibition: 11.2%

## Oc1cc(Br)c(Cc2cc(O)c(O)c(Br)c2Br)cc1O
[2]
  inhibition: 40.5%

## Oc1c(O)c(Br)c(Cc2c(Br)c(O)c(O)c(Br)c2Br)c(Br)c1Br
Mus musculus [4]
  Activity: 3.05%
Mus musculus [5]
  Activity: Non-toxic
Mus musculus [6]
  Activity: 9.1 mmol/L
[1]
  inhibition: 86.7%
Homo sapiens [7]
  Ratio IC50: > 70
Mus musculus [8]
  Activity: 33.5%
[9]
  IC50: > 50000 nM
Mus musculus [10]
  Activity: 1.2 mmol/L
[11]
  IC50: > 50000 nM
Mus musculus [12]
  Activity: 1.45 mmol/L
Homo sapiens [13]
  Ratio IC50: > 70
[2]
  inhibition: 101%
[14]
  IC50: > 50000 nM
Mus musculus [15]
  Activity: 1.28 mmol/L
Homo sapiens [16]
  Ratio IC50: > 70
Mus musculus [17]
  Activity: 40.4%
Mus musculus [18]
  Activity: 7.1 mmol/L
[3]
  IC50: 680 nM
Homo sapiens [19]
  Ratio IC50: > 70
Mus musculus [20]
  Activity: 8.3 mmol/L
Mus musculus [21]
  Activity: 1.51 mmol/L
Mus musculus [22]
  Activity: 8.4 mmol/L
Mus musculus [23]
  Activity: 3.05%
[24]
  IC50: > 50000 nM

## COc1cc(C(=O)c2cc(OC)c(OC)c(Br)c2Br)c(Br)c(Br)c1OC
[2]
  inhibition: 21.4%

## O=C(c1cc(O)c(O)cc1Br)c1cc(O)c(O)cc1Br
[2]
  inhibition: 8.74%

## COc1c(Br)c(Br)c(C(=O)c2c(Br)c(Br)c(OC)c(OC)c2Br)c(Br)c1OC
[1]
  inhibition: 47.8%
[2]
  inhibition: 105%
[3]
  IC50: 2020 nM

## COc1c(Br)c(Br)c(Cc2c(Br)c(Br)c(OC)c(OC)c2Br)c(Br)c1OC
[1]
  inhibition: 37.9%
[2]
  inhibition: 96.9%

## COc1cc(Br)c(C(=O)c2cc(OC)c(OC)c(Br)c2Br)cc1OC
[2]
  inhibition: 37.5%

## COc1ccc(Cc2cc(OC)c(OC)cc2Br)cc1OC
[2]
  inhibition: 14.4%

## Oc1ccc(Cc2ccc(O)c(O)c2)cc1O
[2]
  inhibition: 9.27%

## COc1cc(Cc2c(Br)c(Br)c(OC)c(OC)c2Br)c(Br)c(Br)c1OC
[1]
  inhibition: 49.3%
[2]
  inhibition: 98.7%

## Oc1cc(Cc2cc(O)c(O)c(Br)c2Br)c(Br)c(Br)c1O
[1]
  inhibition: 38.9%
[2]
  inhibition: 91.3%
[3]
  IC50: 2420 nM

## COc1ccc(Cc2ccc(OC)c(OC)c2)cc1OC
[2]
  inhibition: 38.4%

## Oc1cc(Cc2c(Br)c(O)c(O)c(Br)c2Br)c(Br)c(Br)c1O
[1]
  inhibition: 45.3%
[2]
  inhibition: 92.3%

## O=C(c1cc(O)c(O)c(Br)c1Br)c1cc(O)c(O)c(Br)c1Br
[2]
  inhibition: 20.3%

## O=C(c1ccc(O)c(O)c1)c1ccc(O)c(O)c1
[2]
  inhibition: 13.5%

## CN(CCOc1ccc(CC2SC(=O)NC2=O)cc1)c1ccccn1 (stereo unspecified) [ROSIGLITAZONE]
Mus musculus [4]
  Activity: 2.56%
Mus musculus [15]
  Activity: 1.06 mmol/L
Mus musculus [17]
  Activity: 48.4%
Mus musculus [18]
  Activity: 6.5 mmol/L
Mus musculus [21]
  Activity: 1.29 mmol/L
Mus musculus [22]
  Activity: 7.7 mmol/L

## COc1ccc(C(=O)c2cc(OC)c(OC)cc2Br)cc1OC
[2]
  inhibition: 13%

## COc1cc(Br)c(Cc2cc(OC)c(OC)c(Br)c2Br)cc1OC
[1]
  inhibition: 40.2%
[2]
  inhibition: 52.5%

## O=C(c1c(Br)c(O)c(O)c(Br)c1Br)c1c(Br)c(O)c(O)c(Br)c1Br
[1]
  inhibition: 29.2%
[2]
  inhibition: 78.6%

## COc1ccc(C(=O)c2ccc(OC)c(OC)c2)cc1OC
[2]
  inhibition: 2.72%

## COc1cc(C(=O)c2c(Br)c(Br)c(OC)c(OC)c2Br)c(Br)c(Br)c1OC
[1]
  inhibition: 50.6%
[2]
  inhibition: 69.8%
[3]
  IC50: 3260 nM

## Oc1ccc(Cc2cc(O)c(O)cc2Br)cc1O
[2]
  inhibition: 12.2%

## O=C(c1cc(O)c(O)cc1Br)c1cc(O)c(O)c(Br)c1Br
[2]
  inhibition: 42.7%
